Results published in ChEMBL document CHEMBL5260794, “Synthesis and biological evaluation of a new class of benzothiazines as neuroprotective agents” (Eur J Med Chem, 2017).
The source made the active and inactive calls. No cut-off for these calls is given here.

Legend:
Rattus norvegicus [1] = organism: Rattus norvegicus; assay: Neuroprotective activity against oxygen glucose deprivation/reperfusion-induced Wistar rat cortical brain assessed as reduction in LDH release relative to control; format: functional; design: concentration or dose not given beside the values
Method in brief: (§1)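 Male Wistar rat cortical slices (400 μm) in oxygenated ACSF, pH 7.4, 1 h at room temperature, then 30 min at 37 °C. OGD for 30 min in glucose-free ACSF with 11 mM sucrose under 95% N₂/5% CO₂. Compound added in the reoxygenation buffer. Glutamate and LDH release measured. Mean ± SEM of at least four experiments, ANOVA with Dunnett test.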

Rattus norvegicus [2] = organism: Rattus norvegicus; assay: Neuroprotective activity against oxygen glucose deprivation/reperfusion-induced Wistar rat cortical brain assessed as concentration required to reduce glutamate release by measuring efficacy window; format: functional; method in brief: as §1
Rattus norvegicus [3] = organism: Rattus norvegicus; assay: Neuroprotective activity against oxygen glucose deprivation/reperfusion-induced Wistar rat cortical brain assessed as concentration required to reduce LDH release by measuring efficacy window; format: functional; method in brief: as §1
Rattus norvegicus [4] = organism: Rattus norvegicus; assay: Neuroprotective activity against oxygen glucose deprivation/reperfusion-induced Wistar rat cortical brain assessed as reduction in glutamate release relative to control; format: functional; design: concentration or dose not given beside the values; method in brief: as §1
Rattus norvegicus [5] = organism: Rattus norvegicus; assay: Neuroprotective activity against oxygen glucose deprivation/reperfusion-induced Wistar rat cortical brain assessed as reduction in LDH release by measuring minimal effective concentration; format: functional; method in brief: as §1
Rattus norvegicus [6] = organism: Rattus norvegicus; assay: Neuroprotective activity against oxygen glucose deprivation/reperfusion-induced Wistar rat cortical brain assessed as reduction in glutamate release by measuring minimal effective concentration; format: functional; method in brief: as §1
SH-SY5Y [7] = assay: Neuroprotective activity against glutamate-induced toxicity in human SH-SY5Y cells assessed as reduction in ROS production measured after 24 hrs by DCFH-DA staining based assay; format: functional, cell-based; details: dose 0.1-10 µM
Method in brief: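 Human SH-SY5Y neuroblastoma cells were preloaded with DCFH-DA (5 μM, 30 min) and washed in PBS. They were then pretreated for 1 h with compound (0.1-10 μM; DMSO stock diluted in PBS, final DMSO <0.01%) and challenged with glutamate (50 mM). Fluorescence (ex 485/em 535 nm) was read at 24 h and expressed as % inhibition of glutamate-induced ROS. Data are mean ± SEM of 4 experiments run in triplicate or quadruplicate.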

SH-SY5Y [8] = assay: Neuroprotective activity against glutamate-induced toxicity in human SH-SY5Y cells assessed as reduction in grade 2 to 3 toxicity at 0.01 uM pretreated for 1 hr followed by glutamate challenge measured after 24 hrs by phase-contrast light microscopic analysis; format: functional, cell-based; details: time 25.0 hrs
Method in brief: (§2)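 SH-SY5Y cells pretreated with compound 1 h, then glutamate 50 mM for 24 h. Morphology examined and photographed by phase-contrast microscopy. Scored on USP 28 grade scale 0-4, with grades based on cell rounding, loss of intracytoplasmic granules, lysis and empty areas between cells. Control wells received medium only.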

SH-SY5Y [9] = assay: Neuroprotective activity against glutamate-induced toxicity in human SH-SY5Y cells assessed as reduction in G0/G1 phase cells at 0.01 uM pretreated for 1 hr followed by glutamate challenge measured after 24 hrs by propidium staining based flow cytometry; format: functional, cell-based; details: time 25.0 hrs
Method in brief: (§3)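 Cells seeded 2.5 x 10⁵ cells/mL, pretreated with compound 1 h, then glutamate 50 mM for 24 h. Cells fixed in 70% ethanol (30 min, 4 °C), kept at -20 °C for at least 24 h, stained with propidium iodide and run on flow cytometer (563-607 nm band-pass). At least 1x10⁴ cells acquired per sample; sub-G0/G1 peak taken as apoptotic. Mean ± SEM, 4 independent experiments.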

SH-SY5Y [10] = assay: Neuroprotective activity against glutamate-induced toxicity in human SH-SY5Y cells assessed as reduction in cell detachment at 0.01 uM pretreated for 1 hr followed by glutamate challenge measured after 24 hrs by phase-contrast light microscopic analysis; format: functional, cell-based; details: time 25.0 hrs; method in brief: as §2
SH-SY5Y [11] = assay: Neuroprotective activity against glutamate-induced toxicity in human SH-SY5Y cells assessed as cell viability at 0.01 uM pretreated for 1 hr followed by glutamate challenge measured after 24 hrs by MTT assay; format: functional; details: time 25 hrs, read-out: Activity
SH-SY5Y [12] = assay: Neuroprotective activity against glutamate-induced toxicity in human SH-SY5Y cells assessed as reduction in condensed and fragmented nuclei at 0.01 uM pretreated for 1 hr followed by glutamate challenge measured after 24 hrs by DAPI staining based assay (reference value: 16.9 +/- 1.5%); format: functional, cell-based; details: time 25.0 hrs
SH-SY5Y [13] = assay: Neuroprotective activity against glutamate-induced toxicity in human SH-SY5Y cells assessed as increase in S phase cells at 0.01 uM pretreated for 1 hr followed by glutamate challenge measured after 24 hrs by propidium staining based flow cytometry; format: functional, cell-based; details: time 25.0 hrs; method in brief: as §3
SH-SY5Y [14] = assay: Neuroprotective activity against glutamate-induced toxicity in human SH-SY5Y cells assessed as reduction in cell rounding at 0.01 uM pretreated for 1 hr followed by glutamate challenge measured after 24 hrs by phase-contrast light microscopic analysis; format: functional, cell-based; details: time 25.0 hrs; method in brief: as §2
SH-SY5Y [15] = assay: Neuroprotective activity against 6-OHDA-induced toxicity in human SH-SY5Y cells assessed as increase in cell viability at 0.01 uM pretreated for 1 hr followed by 6-OHDA challenge measured after 2 hrs by MTT assay; format: functional, cell-based; details: time 3.0 hrs
Method in brief: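 SH-SY5Y cells (RPMI 1640, 10% FBS, 37 °C, 5% CO2, used in exponential growth) seeded 8 x 10⁴ cells/mL, attached 24 h, pre-incubated with compound 1 h, then 6-OHDA 55 μM for 2 h (6-OHDA freshly dissolved in nitrogen-gassed 5 μM ascorbic acid). Controls received medium with 5 μM ascorbic acid. Viability by MTT. Mean ± SEM of 4 independent experiments, each in triplicate or quadruplicate.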

SH-SY5Y [16] = assay: Neuroprotective activity against glutamate-induced toxicity in human SH-SY5Y cells assessed as reduction in cell shrinkage at 0.01 uM pretreated for 1 hr followed by glutamate challenge measured after 24 hrs by phase-contrast light microscopic analysis; format: functional, cell-based; details: time 25.0 hrs; method in brief: as §2
SH-SY5Y [17] = assay: Neuroprotective activity against 6-OHDA-induced toxicity in human SH-SY5Y cells assessed as condensed and fragmented nuclei at 0.01 uM pretreated for 1 hr followed by 6-OHDA challenge measured after 2 hrs by DAPI staining based assay relative to control; format: functional; details: time 3 hrs
SH-SY5Y [18] = assay: Neuroprotective activity against glutamate-induced toxicity in human SH-SY5Y cells assessed as reduction in sub G0/G1 phase cells at 0.01 uM pretreated for 1 hr followed by glutamate challenge measured after 24 hrs by propidium staining based flow cytometry; format: functional, cell-based; details: time 25.0 hrs; method in brief: as §3
SH-SY5Y [19] = assay: Neuroprotective activity against glutamate-induced toxicity in human SH-SY5Y cells assessed as reduction in ROS production at 0.01 uM by DCFH-DA staining based assay; format: functional, cell-based; details: time 24.0 hrs, TDE = time-dependent effect
Method in brief: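 Before treatment, SH-SY5Y cells loaded with DCFH-DA (5 μM, 30 min) and washed in PBS. Then 1 h compound pretreatment followed by glutamate 50 mM. Fluorescence read at 1 h or 24 h (ex 485, em 535 nm). Result expressed as % inhibition of glutamate-induced intracellular ROS. Mean ± SEM, 4 independent experiments in triplicate or quadruplicate.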

SH-SY5Y [20] = assay: Neuroprotective activity against 6-OHDA-induced toxicity in human SH-SY5Y cells assessed as reduction in condensed and fragmented nuclei at 10 uM pretreated for 1 hr followed by 6-OHDA challenge measured after 2 hrs by DAPI staining based assay relative to control; details: time 3.0 hrs

Row | SMILES | Activity (Rattus norvegicus [1]) | Efficacy (Rattus norvegicus [2]) | Efficacy (Rattus norvegicus [3]) | Activity (Rattus norvegicus [4]) | MEC (Rattus norvegicus [5]) | MEC (Rattus norvegicus [6]) | further results
1 | CCN(CC)/C(C)=N/C1=Nc2ccc(OC(F)(F)F)cc2CS1 | inactive | inactive | inactive | inactive | inactive | inactive | –
2 | CCCNC(=S)NC1=Nc2ccccc2CS1 | inactive | 0.001 µM | inactive | 45.7% | inactive | 0.001 µM | –
3 | C/C(=N\C1=Nc2ccccc2SC1)N(C)C | inactive | inactive | inactive | inactive | inactive | inactive | –
4 | Nc1nc2ccc(OC(F)(F)F)cc2s1 [RILUZOLE] | – | – | – | – | – | – | Activity (SH-SY5Y [7]): Dose-Dependent Effect; Activity (SH-SY5Y [8]): Active; Activity (SH-SY5Y [9]): Active; Activity (SH-SY5Y [10]): Active; viability at 0.01 µM (SH-SY5Y [11]): 65%; Activity (SH-SY5Y [12]): Active; Activity (SH-SY5Y [13]): Active; Activity (SH-SY5Y [14]): Active; Activity (SH-SY5Y [15]): Active; Activity (SH-SY5Y [16]): Active; Activity (SH-SY5Y [17]): >20%; Activity (SH-SY5Y [18]): Active; Activity (SH-SY5Y [19]): Tde
5 | CCCN(CCC)/C(C)=N/C1=Nc2ccccc2SC1 | 53.5% | inactive | 10 µM | inactive | 10 µM | inactive | –
6 | CCN(CC)/C(C)=N/C1=Nc2ccccc2SC1 | inactive | inactive | inactive | inactive | inactive | inactive | –
7 | CN/C(C)=N/C1=Nc2ccccc2SC1 | 33.2% | 0.1 µM | 100 µM | 25.5% | 100 µM | 0.1 µM | –
8 | C/C(=N\C1=Nc2ccccc2CS1)N(C)C | 78.4% | 0.01 µM | 0.01 µM | 72.7% | 0.01 µM | 0.01 µM | –
9 | NC1=Nc2ccc(OC(F)(F)F)cc2CS1 | inactive | 0.001 µM | inactive | 69.1% | inactive | 0.001 µM | –
10 | CN/C(C)=N/C1=Nc2ccccc2CS1 | 40.1% | 5 µM | 1 µM | 43.6% | 0.1 µM | 5 µM | Activity (SH-SY5Y [20]): Active
11 | CCCN(CCC)/C(C)=N/C1=Nc2ccc(OC(F)(F)F)cc2CS1 | 31% | 0.01 µM | 0.1 µM | 17.8% | 0.1 µM | 0.01 µM | –
